# Assay results reported in PubChem BioAssay.
# Calls of active or inactive are those of the source.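 Rule for the calls, unless noted: active = inhibition at or above 50% at 10 µM; inactive = inhibition below 50%.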
# Assays:
# [1] = inhibitors of TNFa-induced NFkB p65 translocation, primary screen, imaging, HUVEC, MLSMR starter and 10KST1 sets (AID 438;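 active = inhibition above 20% together with a positive visual image hit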;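 note: compound added about 3h40 before a 20 min TNFalpha stimulation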;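 for inhibition: signal is the nuclear over cytoplasmic p65 intensity ratio per well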); details: HUVEC TNFa-induced p65 nuclear translocation; cell count: measured here: nuclei count (cytotoxicity indicator), at 2.08 µM; inhibition: at 2 µM, stronger effect = higher value, 0% TNFa-plus-vehicle, 100% no-TNFa wells
# [2] = inhibitors of mutant huntingtin aggregation, primary screen, imaging, exon1htt(103Q)mCFP cells, high-content imaging (AID 483;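 active = visual image review flags a hit and inhibition of aggregation exceeds 20%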;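 note: compound exposure lasted 3 days before fixation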;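 for nuclei count: percent of the per-plate median nuclei count of sample wells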); details: exon1htt(103Q)mCFP cell line, aggregate imaging, at 2 µM; inhibition of aggregation: stronger effect = higher value; nuclei count: measured here: cell count, toxicity
# [3] = inhibitors of E-selectin induction by TNFa, primary screen, imaging, HUVEC, immunofluorescence, MLSMR starter and 10KST1 sets (AID 487;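 active = visually confirmed hit in the image check and inhibition above 20%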;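 for inhibition: signal is fraction of cell area covered by stained E-selectin grains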;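 for nuclei count: 100% = median nuclei count of all wells on the same plate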); details: HUVEC TNFalpha-induced E-selectin immunofluorescence imaging, at 2 µM; inhibition: stronger effect = higher value; nuclei count: measured here: cell number, toxicity
# [4] = biological target: Voltage-gated potassium channel subunit beta-2 (Rattus norvegicus) (UniProt P62483); experiment: KvBeta enzyme negative modulators, primary screen, biochemical, NADPH fluorescence (AID 622;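 active = fluorescence slope higher than the sample average by over 3 SD, cut at about -0.22 in these data, passing the limit was not always enough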;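 note: slope of raw intensity against log time taken from 70 to 1610 s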); details: recombinant KvBeta, 4-cyanobenzaldehyde reduction, at 10 µM, stronger effect = higher value
# [5] = biological target: Voltage-gated potassium channel subunit beta-2 (Rattus norvegicus) (UniProt P62483); experiment: KvBeta positive modulators, primary screen, biochemical, NADPH fluorescence (AID 623;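 active = NADPH fluorescence slope more negative than the mean of all samples by about 3 SD, 99.7% confidence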;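 note: fluorescence intensity change per second fitted from 20 to 320 s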); details: Recombinant KvBeta, NADPH fluorescence decrease slope, 10 min; at 10 µM; stronger effect = lower value
# [6] = biological target: Muscarinic acetylcholine receptor M4 (Homo sapiens) (UniProt P08173); experiment: compounds altering M4/GIRK thallium flux, either direction, primary screen, M4 allosteric agonist project, cell-based, HEK293 M4/GIRK, BTC-AM (AID 625;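 active = fluorescence slope after compound addition differing from the mean of all tested samples at 99.7% confidence, mostly higher but some lower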;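 note: thallium influx through GIRK channels coupled to M4 in HEK293 cells with BTC-AM dye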); details: at 10 µM, actives lie on both sides
# In short: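 System: HEK293 cells with M4 receptor and GIRK channels | Incubation: Cells overnight at 37 °C, BTC-AM loading 1 h, reads 2 min total | Technique: Kinetic BTC-AM fluorescence sampled at 1 Hz, 10 s pre-addition baseline | Measure: Post-addition slope, 15–24 s, of baseline-normalized fluorescence | Control set: Carbachol positive, DMSO negative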
# [7] = inhibitors of Sendai virus-induced IRF3 signaling, primary screen, TLR/RLR signaling modifier project, cell-based, Sendai virus stimulus, luciferase, 10K MLSCN set (AID 602276); details: HEK293 RL24 IRF3 luciferase reporter, at 10 µM, stronger effect = higher value;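 note: firefly luciferase from ISG56 promoter only with Renilla not read in this screen; 0% = Sendai virus plus DMSO and 100% = medium plus DMSO without virus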
# [8] = inhibitors of poly I:C-induced TLR3 signaling, primary screen, cell-based, poly I:C stimulus, luciferase, 10K MLSCN set (AID 602277;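 active = inhibition of the reporter signal at or above 50%; inactive = inhibition below 50%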); details: HEK293-TLR3 RL24 IRF3 luciferase reporter, at 10 µM, stronger effect = higher value
# Sequence of Voltage-gated potassium channel subunit beta-2 (Rattus norvegicus) (P62483 whole entry, looked up): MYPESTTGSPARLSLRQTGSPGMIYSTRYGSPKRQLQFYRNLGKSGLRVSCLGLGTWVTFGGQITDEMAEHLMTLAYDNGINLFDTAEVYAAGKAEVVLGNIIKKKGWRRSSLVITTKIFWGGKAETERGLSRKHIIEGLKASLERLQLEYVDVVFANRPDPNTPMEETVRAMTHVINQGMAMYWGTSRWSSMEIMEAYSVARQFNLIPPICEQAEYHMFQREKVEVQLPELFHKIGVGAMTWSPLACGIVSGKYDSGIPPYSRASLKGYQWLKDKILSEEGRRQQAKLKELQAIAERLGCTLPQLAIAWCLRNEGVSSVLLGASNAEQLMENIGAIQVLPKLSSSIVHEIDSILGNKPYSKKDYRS
# Sequence of Muscarinic acetylcholine receptor M4 (Homo sapiens) (P08173 whole entry, looked up): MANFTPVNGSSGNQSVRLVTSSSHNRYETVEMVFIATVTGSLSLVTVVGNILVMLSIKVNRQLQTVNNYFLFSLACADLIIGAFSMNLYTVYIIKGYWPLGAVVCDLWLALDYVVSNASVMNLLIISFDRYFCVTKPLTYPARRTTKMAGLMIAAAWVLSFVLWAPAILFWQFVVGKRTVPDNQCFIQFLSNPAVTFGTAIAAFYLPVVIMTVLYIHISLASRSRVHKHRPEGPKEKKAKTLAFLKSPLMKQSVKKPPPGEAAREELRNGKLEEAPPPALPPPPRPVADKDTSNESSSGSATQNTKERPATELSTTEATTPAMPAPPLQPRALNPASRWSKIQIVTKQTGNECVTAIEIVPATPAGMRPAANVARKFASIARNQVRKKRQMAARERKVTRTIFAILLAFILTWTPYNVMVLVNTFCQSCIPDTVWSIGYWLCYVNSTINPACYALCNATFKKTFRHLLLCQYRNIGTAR
Structure (SMILES),cell count [1],inhibition [1],inhibition of aggregation [2],nuclei count [2],inhibition [3],nuclei count [3],fluorescence slope [4],NADPH fluorescence slope [5],fluorescence slope [6],inhibition [7],inhibition [8]
Cc1nc(SCC#N)c2c(C)c(C)sc2n1,818,-4.3% (inactive),-3.4% (inactive),101%,-84.3% (inactive),118%,-0.551 (inactive),-2.7e-05 (inactive),0.00593 (inactive),10.7% (inactive),-9.75% (inactive)
CC1CCN(C(=O)c2ccc(C(=O)N3CCC(C)CC3)cc2)CC1,348,4.7% (inactive),2.4% (inactive),95.8%,33.2% (inactive),76.8%,-0.459 (inactive),-3e-05 (inactive),0.00464 (inactive),12.9% (inactive),12.8% (inactive)
CCOC(=O)N1CCN(S(=O)(=O)c2ccc(Br)s2)CC1,350,-8.6% (inactive),-13.3% (inactive),84.3%,-27.3% (inactive),98.6%,-0.553 (inactive),-1.3e-06 (inactive),0.00427 (inactive),21.3% (inactive),11.6% (inactive)
CC(C)=CCSc1nnc(CCNC(=O)OC(C)(C)C)o1,391,14.5% (inactive),17.1% (inactive),90%,22.3% (inactive),95.7%,-0.402 (inactive),8.7e-05 (inactive),0.00571 (inactive),9.62% (inactive),12.6% (inactive)
O=S(=O)(NCC1CCCO1)c1ccc(S(=O)(=O)N2CCc3ccccc3C2)cc1 (stereo not drawn),685,-4.3% (inactive),-21.6% (inactive),97.8%,-132% (inactive),140%,-0.525 (inactive),-3.8e-05 (inactive),0.00466 (inactive),19.5% (inactive),19.5% (inactive)
CCCn1c(=N)n(CC(=O)c2cccs2)c2ccccc21,427,3.8% (inactive),-0.8% (inactive),87.6%,-47% (inactive),114%,-0.552 (inactive),-2.9e-05 (inactive),0.00423 (inactive),2.39% (inactive),3.66% (inactive)
CCN(CC)C(=O)C1=C(C)NC(=O)NC1c1c(F)cccc1Cl (stereo not drawn),410,-7.5% (inactive),-3.7% (inactive),116%,-73.9% (inactive),122%,-0.521 (inactive),-0.000194 (inactive),0.00392 (inactive),7.67% (inactive),10.6% (inactive)
O=C(O)C1C2C=CC(O2)C1C(=O)NCc1ccc(Cl)cc1 (stereo not drawn),714,-7.5% (inactive),22.6% (inactive),95.5%,16.4% (inactive),100%,-0.531 (inactive),-3.3e-05 (inactive),0.0043 (inactive),11.9% (inactive),5.33% (inactive)
Cc1ccc(SCCNS(=O)(=O)c2ccc(F)cc2)cc1,348,4% (inactive),-4.1% (inactive),106%,-53.9% (inactive),122%,-0.55 (inactive),-3.1e-05 (inactive),0.0043 (inactive),8.34% (inactive),12.7% (inactive)
CSc1n[nH]c(NCc2ccccc2)n1,278,0.2% (inactive),10.1% (inactive),70.6%,-70.1% (inactive),119%,-0.482 (inactive),-1.9e-05 (inactive),0.00548 (inactive),6.09% (inactive),-2.54% (inactive)
Cn1nc(-c2ccc(C(=O)N3CCN(c4ccccc4)CC3)cc2)c2ccccc2c1=O,769,-4% (inactive),10.9% (inactive),90.3%,-13.7% (inactive),110%,-0.552 (inactive),-4.4e-05 (inactive),0.00744 (inactive),-31.8% (inactive),-26.4% (inactive)
CC1CCN(CCCNC(=O)c2cn(C)c3ccc(S(=O)(=O)N4CCCC4)cc3c2=O)CC1,515,1.8% (inactive),0% (inactive),93.4%,18.8% (inactive),61.5%,-0.321 (inactive),-5.9e-05 (inactive),0.00713 (inactive),3.75% (inactive),21.7% (inactive)
[O-][n+]1onc2c1CCc1nnc(-c3ccccc3)cc1-2,320,-0.8% (inactive),7.5% (inactive),102%,-7.3% (inactive),123%,-0.598 (inactive),2.3e-05 (inactive),0.00387 (inactive),-0.775% (inactive),-6.53% (inactive)
COc1ccccc1CN1CC(C(=O)N2CCN(c3ccc(F)cc3)CC2)CC1=O (stereo not drawn),400,72.8% (active),-14.7% (inactive),101%,-19.6% (inactive),106%,-0.583 (inactive),-4.4e-05 (inactive),0.00225 (inactive),16.3% (inactive),7.05% (inactive)
COc1ccc(OC)c(NC(=O)Cc2coc3ccc(C)cc23)c1,451,3.5% (inactive),3.9% (inactive),97.1%,46.7% (inactive),90.5%,-0.468 (inactive),-3.1e-05 (inactive),0.0049 (inactive),13.3% (inactive),16.6% (inactive)
CCOC(=O)N1CCC(NC(=O)CCc2c(C)nc3c(c(C)nn3C(C)(C)C)c2C)CC1,650,2.6% (inactive),7.1% (inactive),138%,-8.7% (inactive),106%,-0.397 (inactive),3.3e-05 (inactive),0.00517 (inactive),11% (inactive),-3.64% (inactive)
CCCCOC(=O)CSc1nc2c(cc1C#N)C(=O)CC(C)(C)C2,531,6.7% (inactive),-21.3% (inactive),98.4%,37.8% (inactive),96.9%,-0.447 (inactive),-0.000295 (inactive),0.00537 (inactive),-23.7% (inactive),-55.1% (inactive)
CCn1c(=O)cc(SCC(=O)Nc2ccc3c(c2)OCO3)c2ccccc21,368,3.1% (inactive),1.5% (inactive),97.6%,-7.2% (inactive),115%,-0.432 (inactive),4e-05 (inactive),0.00544 (inactive),-16.8% (inactive),-13.5% (inactive)
